In experiment [1] the test system is T47D. As to the kind of experiment: Cytotoxicity against human T47D cells after 72 hrs by MTT assay. Format: functional, cell-based. In general terms: Tetrazolium assays rely on reduction of a dye to a coloured formazan, in cell work by metabolically active cells.
Experiment [2] has as its system HCT-15. Nature of the experiment: Cytotoxicity against human HCT15 cells after 72 hrs by MTT assay. Format: functional, cell-based. The note with it: HCT-15, 72 h.
The test system of experiment [3] is DU-145. Nature of the experiment: Cytotoxicity against human DU145 cells after 72 hrs by MTT assay. Format: functional, cell-based. The note with it: DU-145, 72 h.
The test system of experiment [4] is HEK293. Nature of the experiment: Cytotoxicity against human HEK293 cells after 72 hrs by MTT assay. Format: cell-based. The note with it: HEK293, 72 h.
Experiment [5] is filed under the species Bos taurus. Nature of the experiment: Inhibition of calf thymus DNA topoisomerase 1-mediated relaxation of supercoiled pBR322 DNA at 100 uM after 30 mins by agarose gel electrophoresis analysis.
The species named for experiment [6] is Bos taurus. Nature of the experiment: Inhibition of calf thymus DNA topoisomerase 1-mediated relaxation of supercoiled pBR322 DNA at 20 uM after 30 mins by agarose gel electrophoresis analysis.
Experiment [7] addresses DNA topoisomerase 2-alpha (Homo sapiens) (UniProt P11388). Nature of the experiment: Inhibition of human DNA topoisomerase 2alpha-mediated relaxation of supercoiled pBR322 DNA at 100 uM after 30 mins by agarose gel electrophoretic analysis. The essentials:
(§1)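 Human topo IIα (0.2 units) and 100 ng supercoiled pBR322, 30 min at 37 °C with or without compound in 10 mM Tris-HCl pH 7.9, 50 mM NaCl, 5 mM MgCl2, 1 mM EDTA, 1 mM ATP, 15 µg/mL BSA. Quenched with 7 mM EDTA. Resolved on 1% agarose in TAE (25 V, 4 h), ethidium-stained, supercoiled DNA quantified under UV.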

Experiment [8] shares this target. Nature of the experiment: Inhibition of human DNA topoisomerase 2alpha-mediated relaxation of supercoiled pBR322 DNA at 20 uM after 30 mins by agarose gel electrophoretic analysis. The essentials:
as §1

Experiment [9] concerns Mycobacterium tuberculosis. As to the kind of experiment: Antituberculosis activity against Mycobacterium tuberculosis. Format: functional.
Experiment [10] concerns the target T1, Polyunsaturated fatty acid 5-lipoxygenase (Homo sapiens, UniProt P09917).
T1 sequence (P09917 whole entry): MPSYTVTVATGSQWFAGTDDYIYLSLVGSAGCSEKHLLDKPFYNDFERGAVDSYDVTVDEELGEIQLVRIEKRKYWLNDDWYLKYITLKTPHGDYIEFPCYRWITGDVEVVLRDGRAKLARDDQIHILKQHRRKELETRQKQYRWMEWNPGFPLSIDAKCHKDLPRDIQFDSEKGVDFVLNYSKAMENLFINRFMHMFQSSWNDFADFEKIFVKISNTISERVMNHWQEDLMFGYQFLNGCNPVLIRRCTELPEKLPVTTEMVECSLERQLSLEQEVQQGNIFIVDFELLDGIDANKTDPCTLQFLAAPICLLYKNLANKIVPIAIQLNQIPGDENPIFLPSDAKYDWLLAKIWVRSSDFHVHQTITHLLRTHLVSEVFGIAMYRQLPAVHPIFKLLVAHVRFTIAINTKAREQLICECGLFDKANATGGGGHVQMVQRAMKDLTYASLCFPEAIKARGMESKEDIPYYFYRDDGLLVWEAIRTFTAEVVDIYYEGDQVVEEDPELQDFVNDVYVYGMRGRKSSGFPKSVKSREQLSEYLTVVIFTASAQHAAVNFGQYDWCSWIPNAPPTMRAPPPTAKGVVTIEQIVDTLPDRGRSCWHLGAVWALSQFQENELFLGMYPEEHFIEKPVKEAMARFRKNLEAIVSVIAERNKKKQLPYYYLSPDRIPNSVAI
As to the kind of experiment: Inhibition of 5-lipoxygenase.

Experiment [11] deals with HT-1376. As to the kind of experiment: Cytotoxicity against human HT-1376 cells. Format: functional.

Results on 11 compounds are retold here after ChEMBL document CHEMBL2062509, “Synthesis of benzo-annulated tryptanthrins and their biological properties” (Bioorg Med Chem, 2012).

In brackets after ≈: the same amount, converted by molar mass.

Sequence of DNA topoisomerase 2-alpha (Homo sapiens) (P11388 whole entry): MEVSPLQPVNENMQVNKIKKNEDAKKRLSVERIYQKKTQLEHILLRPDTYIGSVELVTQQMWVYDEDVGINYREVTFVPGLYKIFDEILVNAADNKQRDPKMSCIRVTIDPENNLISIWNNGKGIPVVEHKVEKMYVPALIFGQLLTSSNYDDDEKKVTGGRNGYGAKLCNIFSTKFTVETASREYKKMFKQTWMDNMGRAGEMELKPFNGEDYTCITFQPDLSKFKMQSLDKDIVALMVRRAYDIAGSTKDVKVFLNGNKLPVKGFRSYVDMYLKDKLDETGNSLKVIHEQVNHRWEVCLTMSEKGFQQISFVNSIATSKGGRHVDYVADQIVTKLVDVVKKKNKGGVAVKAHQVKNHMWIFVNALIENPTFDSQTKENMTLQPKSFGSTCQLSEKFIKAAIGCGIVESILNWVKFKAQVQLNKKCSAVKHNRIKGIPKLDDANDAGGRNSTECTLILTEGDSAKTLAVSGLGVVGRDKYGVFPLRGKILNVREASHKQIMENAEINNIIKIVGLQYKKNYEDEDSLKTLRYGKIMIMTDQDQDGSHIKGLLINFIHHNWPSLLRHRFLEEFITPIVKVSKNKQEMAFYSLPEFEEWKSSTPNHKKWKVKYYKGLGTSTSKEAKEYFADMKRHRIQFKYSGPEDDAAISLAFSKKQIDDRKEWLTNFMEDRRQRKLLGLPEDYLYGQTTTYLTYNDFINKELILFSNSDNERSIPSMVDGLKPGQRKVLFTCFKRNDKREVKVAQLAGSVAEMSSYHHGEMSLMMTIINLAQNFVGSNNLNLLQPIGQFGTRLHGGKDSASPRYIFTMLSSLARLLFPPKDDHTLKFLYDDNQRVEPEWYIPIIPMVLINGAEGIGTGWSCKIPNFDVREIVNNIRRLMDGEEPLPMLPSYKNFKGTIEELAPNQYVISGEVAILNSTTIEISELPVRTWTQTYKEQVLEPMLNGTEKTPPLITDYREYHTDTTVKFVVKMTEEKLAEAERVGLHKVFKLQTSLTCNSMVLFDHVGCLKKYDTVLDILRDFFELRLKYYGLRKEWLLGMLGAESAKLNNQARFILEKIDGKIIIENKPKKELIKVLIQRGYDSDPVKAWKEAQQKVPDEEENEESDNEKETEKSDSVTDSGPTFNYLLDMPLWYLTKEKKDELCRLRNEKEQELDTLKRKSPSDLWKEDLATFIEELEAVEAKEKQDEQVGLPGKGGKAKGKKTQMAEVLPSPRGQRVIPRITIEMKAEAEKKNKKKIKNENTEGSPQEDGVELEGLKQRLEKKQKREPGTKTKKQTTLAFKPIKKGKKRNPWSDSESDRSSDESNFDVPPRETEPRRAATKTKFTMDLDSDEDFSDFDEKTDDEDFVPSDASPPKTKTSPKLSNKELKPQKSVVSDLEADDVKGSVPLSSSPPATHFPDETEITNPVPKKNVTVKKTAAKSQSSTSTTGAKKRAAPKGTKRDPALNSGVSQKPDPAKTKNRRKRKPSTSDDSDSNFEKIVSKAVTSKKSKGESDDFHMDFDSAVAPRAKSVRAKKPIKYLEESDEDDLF

One may read the IC50 as the midpoint of a concentration-inhibition curve. A low value points to greater potency in that assay. In the case of `COc1cc([C@@H]2c3cc4c(cc3[C@@H](O[C@@H]3O[C@@H]5CO[C@@H](C)O[C@H]5[C@H](O)[C@H]3O)[C@H]3COC(=O)[C@H]23)OCO4)cc(OC)c1O` [ETOPOSIDE], the IC50 turned out to be 1.21 µM in [1], 0.28 µM in experiment [2], 1.42 µM in experiment [3] and 0.41 µM in experiment [4].

Broadly, the inhibition is the drop in the measured response relative to a control, in per cent. Regarding `O=C1c2ccc3ccccc3c2-n2c1nc1cc3ccccc3cc1c2=O`, the inhibition in experiment [5] amounted to 84.1%; in experiment [6] it was 3.5%; in experiment [7], 53.5%; in experiment [8] it was 19.1%. The IC50 came out at 34.9 µM in experiment [1], 24 µM in [2], 32.3 µM in [3] and 20.3 µM in experiment [4].

The MIC is the lowest concentration found to suppress growth. `O=C1c2ccccc2-n2c1nc1ccccc1c2=O` [TRYPTANTHRIN]: the MIC in experiment [9] was 10 µg/mL (≈ 40.3 µM). In addition, the 50% inhibitory concentration (IC50) in experiment [10] turned out to be 0.15 µM; in experiment [1], 14.3 µM; in experiment [2], 8.49 µM; in experiment [3] it was 6.22 µM; in [4], 4.11 µM. Further, the inhibition stood at 68.4% in experiment [5], 4.09% in experiment [6] and 4.54% in experiment [7]. Besides, the Activity in experiment [11] is 10 µM.

In the case of `COc1cccc2c1C(=O)c1c(O)c3c(c(O)c1C2=O)C[C@@](O)(C(=O)CO)C[C@@H]3O[C@H]1C[C@H](N)[C@H](O)[C@H](C)O1` [DOXORUBICIN], the IC50 in experiment [1] came out at 1.82 µM; in experiment [2], 1.76 µM; in [4], 1 µM.

Take `O=C1c2ccc3ccccc3c2-n2c1nc1ccccc1c2=O`: the inhibition was 53.4% in experiment [5], 4.1% in [6] and 14% in experiment [7]. The IC50 is 22.8 µM in [1], 12.6 µM in [2], 21.4 µM in experiment [3] and 22.1 µM in [4].

On to `O=C1c2cc3ccccc3cc2-n2c1nc1cc3ccccc3cc1c2=O`, for which the inhibition in experiment [5] was 41.9%; in experiment [6] it was 3.6%; in experiment [7], 12.6%. Moreover, the IC50 worked out at 25.7 µM in experiment [1], 26.2 µM in experiment [2], 26.1 µM in experiment [3] and 2.31 µM in experiment [4].

For the compound `O=C1c2c(ccc3ccccc23)-n2c1nc1ccccc1c2=O`, the results for the inhibition in experiment [5], in experiment [6] and in experiment [7] were 47.8%, 4.9% and 8.13%, respectively. Further, the IC50 in [1] was 31.3 µM; in [2], 24.7 µM; in [3] it was 27.7 µM; in experiment [4] it was 25.7 µM.

Consider `O=C1c2c(ccc3ccccc23)-n2c1nc1cc3ccccc3cc1c2=O`, for which the inhibition in [5] was found to be 39.1%; in experiment [6], 3.8%; in experiment [7] it was 71.3%; in [8] it was 5.83%. The IC50 in experiment [1] amounted to 25.2 µM; in experiment [2], 32.8 µM; in experiment [3] it was 34 µM; in experiment [4], 24.2 µM.

On to `CC[C@@]1(O)C(=O)OCc2c1cc1n(c2=O)Cc2cc3ccccc3nc2-1` [CAMPTOTHECIN], for which the inhibition in [5] was determined as 63.1%; in experiment [6], 26.3%. The IC50 in experiment [1] amounted to 9.17 µM; in experiment [2], 9.92 µM; in experiment [3] it was 9.29 µM; in experiment [4], 7.94 µM.

In the case of `O=C1c2cc3ccccc3cc2-n2c1nc1ccccc1c2=O`, the inhibition was determined as 69.6% in experiment [5], 5.4% in [6], 75.9% in [7] and 5.95% in experiment [8]. The IC50 in experiment [1] is 21.5 µM; in experiment [2], 6.15 µM; in experiment [3] it was 17.8 µM; in experiment [4], 10.7 µM.

Consider `O=C1c2ccccc2-n2c1nc1cc3ccccc3cc1c2=O` [BENZO[K]TRYPTANTHRIN], for which the figures for the inhibition in experiment [5] and in experiment [7] were 18.8% and 16%, respectively. The concentration for half-maximal inhibition (IC50) was 23.1 µM in [1], 25.8 µM in experiment [2], 26 µM in [3] and 31.5 µM in [4].
